Tests used:
[1] = tested on: HeLa; experiment: Cytotoxicity against human HeLa cells after 72 hrs by alamar blue assay
[2] = Metabolic stability in rat liver microsomes assessed as compound turnover after 30 mins; assay type: ADME, Microsome; conditions: read-out: Activity
[3] = biological target: T1, Nuclear receptor subfamily 1 group I member 2 (Homo sapiens, UniProt O75469); experiment: Activation of human PXR expressed in human HepG2 cells at 2 uM by luciferase reporter gene assay relative to rifampin; assay type: cell-based; conditions: hepg2, 2 µM
T1 sequence (O75469 whole entry): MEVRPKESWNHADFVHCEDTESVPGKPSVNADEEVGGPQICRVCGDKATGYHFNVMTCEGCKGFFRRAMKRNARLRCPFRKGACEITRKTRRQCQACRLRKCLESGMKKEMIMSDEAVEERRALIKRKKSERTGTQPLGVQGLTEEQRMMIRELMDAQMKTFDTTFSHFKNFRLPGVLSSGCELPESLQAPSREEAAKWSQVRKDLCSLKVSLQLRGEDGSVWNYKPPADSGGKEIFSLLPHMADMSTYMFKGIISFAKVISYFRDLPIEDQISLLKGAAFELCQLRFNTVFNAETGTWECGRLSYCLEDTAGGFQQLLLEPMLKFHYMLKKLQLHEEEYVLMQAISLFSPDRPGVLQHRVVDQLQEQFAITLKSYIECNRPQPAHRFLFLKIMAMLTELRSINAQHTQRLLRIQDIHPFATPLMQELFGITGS
Outline: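 Transactivation was measured in HepG2 cells transfected with a luciferase reporter construct driven by human PXR cDNA. Luciferase activity was read by chemiluminescence and expressed as percent of the rifampin control.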

[4] = Metabolic stability in human liver microsomes assessed as compound turnover after 30 mins; assay type: ADME, Microsome; conditions: read-out: Activity
[5] = biological target: 11-beta-hydroxysteroid dehydrogenase 1 (Homo sapiens, UniProt P28845); experiment: Inhibition of FLAG-tagged full length human 11beta-HSD1 expressed in baculovirus-infected Trichoplusia ni Hi5 cells assessed as reduction of [3H]cortisone to [3H]cortisol by scintillation proximity assay in presence of NADPH; assay type: cell-based, BTI-TN-5B1-4
[6] = Volume of distribution at steady state in cynomolgus monkey at 0.5 mg/kg, iv and 2 mg/kg, po; conditions: in vivo, read-out: Vdss
[7] = Clearance in cynomolgus monkey at 0.5 mg/kg, iv and 2 mg/kg, po; conditions: in vivo
[8] = AUC in cynomolgus monkey at 2 mg/kg, po; assay type: ADME, organism-based, Macaca fascicularis; design: dose 2 mg/kg, route oral; conditions: plasma
Outline: (§1)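 Single-dose PK: intravenous dose 0.5 or 0.7 mg/kg (footnotes a, b), oral dose 2.0 mg/kg. Reported parameters are iv clearance (L/h/kg), Vdss (L/kg), oral AUC and % oral bioavailability.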

[9] = Bioavailability in cynomolgus monkey at 0.5 mg/kg, iv and 2 mg/kg, po; conditions: in vivo
[10] = Clearance in rat at 0.7 mg/kg, iv and 2 mg/kg, po; assay type: ADME, organism-based; conditions: in vivo; outline: as §1
[11] = AUC in rat at 2 mg/kg, po; assay type: ADME, organism-based; design: dose 2 mg/kg, route oral; conditions: plasma; outline: as §1
[12] = Volume of distribution at steady state in rat at 0.7 mg/kg, iv and 2 mg/kg, po; assay type: ADME, organism-based; conditions: in vivo, read-out: Vdss; outline: as §1
[13] = Bioavailability in rat at 0.7 mg/kg, iv and 2 mg/kg, po; assay type: ADME, organism-based; conditions: in vivo; outline: as §1
[14] = tested on: Cynomolgus monkey; experiment: cells; conditions: Macaca fascicularis, Adipose tissue
[15] = Bioavailability in rat at 0.5 mg/kg, iv and 2 mg/kg, po; assay type: ADME, organism-based; conditions: in vivo; outline: as §1
[16] = Volume of distribution at steady state in cynomolgus monkey at 0.5 mg/kg, iv and 2 mg/kg, po; assay type: ADME, organism-based, Macaca fascicularis; conditions: in vivo, read-out: Vdss; outline: as §1
[17] = biological target: 11-beta-hydroxysteroid dehydrogenase 1 (Rattus norvegicus, UniProt P16232); experiment: Inhibition of rat 11beta-HSD1
Outline: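 Biochemical assay using baculovirus-produced recombinant full-length rat 11β-HSD1 with NADPH as cofactor. Substrate is [3H]cortisone. The [3H]-cortisol formed is captured by anti-cortisol monoclonal antibody SPA beads and quantified by scintillation. IC50 is from dose-response curve fitting of at least duplicate samples.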

[18] = Bioavailability in cynomolgus monkey at 0.5 mg/kg, iv and 2 mg/kg, po; assay type: ADME, organism-based, Macaca fascicularis; conditions: in vivo; outline: as §1
[19] = Fraction unbound in human serum by ultracentrifugation assay; assay type: ADME, cell-free
Outline: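 Human protein binding was measured with separation by ultracentrifugation and reported as fraction unbound.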

[20] = tested on: Rattus norvegicus; experiment: Inhibition of 11beta-HSD1 in epididymal fat tissue of po dosed Sprague-Dawley rat assessed as reduction in [3H]cortisol production after 2 hrs by scintillation proximity assay; conditions: Adipose tissue
[21] = Clearance in cynomolgus monkey at 0.5 mg/kg, iv and 2 mg/kg, po; assay type: ADME, organism-based, Macaca fascicularis; conditions: in vivo; outline: as §1
[22] = Tmax in po dosed Sprague-Dawley rat; assay type: ADME, organism-based; conditions: in vivo
[23] = Clearance in rat at 0.5 mg/kg, iv and 2 mg/kg, po; assay type: ADME, organism-based; conditions: in vivo; outline: as §1
[24] = Volume of distribution at steady state in rat at 0.5 mg/kg, iv and 2 mg/kg, po; assay type: ADME, organism-based; conditions: in vivo, read-out: Vdss; outline: as §1

Sequence of 11-beta-hydroxysteroid dehydrogenase 1 (Homo sapiens, UniProt P28845) (P28845 whole entry): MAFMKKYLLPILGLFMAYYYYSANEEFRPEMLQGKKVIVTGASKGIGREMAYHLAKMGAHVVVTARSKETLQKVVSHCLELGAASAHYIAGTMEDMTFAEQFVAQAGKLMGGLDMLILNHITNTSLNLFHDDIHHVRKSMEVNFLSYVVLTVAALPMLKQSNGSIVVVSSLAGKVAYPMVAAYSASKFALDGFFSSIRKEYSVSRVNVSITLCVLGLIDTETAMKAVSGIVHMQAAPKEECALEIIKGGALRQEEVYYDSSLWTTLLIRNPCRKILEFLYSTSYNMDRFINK
Sequence of 11-beta-hydroxysteroid dehydrogenase 1 (Rattus norvegicus, UniProt P16232) (P16232 whole entry): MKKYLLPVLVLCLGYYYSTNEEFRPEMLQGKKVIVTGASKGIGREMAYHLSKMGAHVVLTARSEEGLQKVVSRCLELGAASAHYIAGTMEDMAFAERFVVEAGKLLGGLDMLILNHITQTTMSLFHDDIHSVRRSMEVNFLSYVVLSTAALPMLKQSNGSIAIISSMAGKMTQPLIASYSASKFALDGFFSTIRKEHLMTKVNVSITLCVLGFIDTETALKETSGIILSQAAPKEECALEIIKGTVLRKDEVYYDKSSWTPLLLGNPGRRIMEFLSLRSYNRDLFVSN

Compound	metabolised at 0.5 h [2]	Activity [3]	metabolised at 0.5 h [4]	IC50 [1]	other results
C[C@](O)(c1ccc(C(=O)N(C2CC2)[C@H]2CC[C@H](c3cccnc3)CC2)cc1)C(F)(F)F		2.2%	< 5%	2.5 µM	IC50 [5]: 1.7 nM
C[C@](O)(c1ccc(C(=O)N(C2CC2)[C@H]2CC[C@@H](c3cccnc3)CC2)cc1)C(F)(F)F		38%	94%	> 10 µM	IC50 [5]: 1.6 nM
C[C@](O)(c1ccc(C(=O)N(C2CC2)[C@H]2CC[C@](C#N)(c3cccnc3)CC2)cc1)C(F)(F)F	35%	< 5%	< 5%	> 10 µM	
C[C@](O)(c1ccc(C(=O)N(C2CC2)[C@H]2CC[C@](O)(c3ccccc3)CC2)cc1)C(F)(F)F	< 5%	< 5%	< 5%	5.1 µM	
C[C@](O)(c1ccc(C(=O)N(C2CC2)[C@H]2CC[C@@](C)(O)CC2)cc1)C(F)(F)F	< 5%	< 5%	< 5%	> 10 µM	
C[C@](O)(c1ccc(C(=O)N(C2CC2)[C@H]2CC[C@](O)(c3cccnc3)CC2)cc1)C(F)(F)F	< 5%	< 5%	< 5%	> 10 µM	
C[C@](O)(c1ccc(C(=O)N(C2CC2)[C@H]2CC[C@](O)(CC3CC3)CC2)cc1)C(F)(F)F	43%	5.9%	10%	2.8 µM	
C[C@](O)(c1ccc(C(=O)N(C2CC2)[C@H]2CC[C@H](c3ccc(C#N)cc3)CC2)cc1)C(F)(F)F		11%	< 5%	1.1 µM	IC50 [5]: 0.76 nM
C[C@](O)(c1ccc(C(=O)N(C2CC2)[C@H]2CC[C@](C#N)(C3CC3)CC2)cc1)C(F)(F)F	< 10%	< 5%	< 10%	> 10 µM	Vd [6]: 1.9 L/kg; clearance [7]: 1.55 mL/min/kg; AUC [8]: 1000 ng·h/mL; bioavailability [9]: 5%; clearance [10]: 3.17 mL/min/kg; AUC [11]: 4100 ng·h/mL; Vd [12]: 2.2 L/kg; bioavailability [13]: 40%
C[C@](O)(c1ccc(C(=O)N(C2CC2)[C@H]2CC[C@](O)(C3CC3)CC2)cc1)C(F)(F)F	7.4%	< 5%	< 5%	> 10 µM	IC50 [14]: 640 nM; bioavailability [15]: 76%; AUC [8]: 4700 ng·h/mL; Vd [16]: 1.5 L/kg; IC50 [17]: 244 nM; bioavailability [18]: 43%; fraction unbound [19]: 0.12; ED50 [20]: 10 mg/kg; clearance [21]: 1.83 mL/min/kg; Tmax [22]: 2 h; clearance [23]: 4 mL/min/kg; AUC [11]: 8900 ng·h/mL; Vd [24]: 2.7 L/kg

The next lines start with results.

metabolised at 0.5 h [2]	Activity [3]	metabolised at 0.5 h [4]	Compound	IC50 [1]	other results
14%	7.6%	< 5%	C[C@@](O)(c1ccc(C(=O)N(C2CC2)[C@H]2CC[C@](C#N)(c3ccccn3)CC2)cc1)C(F)(F)F	> 10 µM	
95%	6.3%	6.9%	C[C@@](O)(c1ccc(C(=O)N(C2CC2)[C@H]2CC[C@@](C#N)(c3ccccn3)CC2)cc1)C(F)(F)F	> 10 µM	
< 5%	< 5%	6.8%	C[C@](O)(c1ccc(C(=O)N(C2CC2)[C@H]2CC[C@](C#N)(c3ccc(C#N)cc3)CC2)cc1)C(F)(F)F	> 10 µM	
	75%	33%	C[C@](O)(c1ccc(C(=O)N(C2CC2)[C@H]2CC[C@@H](c3ccc(C#N)cc3)CC2)cc1)C(F)(F)F	> 10 µM	IC50 [5]: 4.9 nM
	31%	< 5%	C[C@](O)(c1ccc(C(=O)N(C2CC2)[C@H]2CC[C@H](c3ccccc3)CC2)cc1)C(F)(F)F	> 10 µM	
69%	< 3.4%	10%	CC(C)[C@]1(O)CC[C@@H](N(C(=O)c2ccc([C@](C)(O)C(F)(F)F)cc2)C2CC2)CC1	> 10 µM	
> 95%	< 5%	15%	C[C@](O)(c1ccc(C(=O)N(C2CC2)[C@H]2CC[C@@](O)(c3ccccc3)CC2)cc1)C(F)(F)F	> 10 µM	
< 5%	6.1%	< 5%	C[C@](O)(c1ccc(C(=O)N(C2CC2)[C@H]2CC[C@](O)(c3ccccn3)CC2)cc1)C(F)(F)F	> 10 µM	
6%	< 5%	< 5%	C[C@](O)(c1ccc(C(=O)N(C2CC2)[C@H]2CC[C@](C#N)(c3ccccc3)CC2)cc1)C(F)(F)F	> 10 µM	

— ChEMBL document CHEMBL1152882, “Optimization of novel di-substituted cyclohexylbenzamide derivatives as potent 11 beta-HSD1 inhibitors” (Bioorg Med Chem Lett, 2009)
